In brackets after ≈: the same amount, converted by molar mass.
Each compound was assayed on Pseudomonas aeruginosa (assay: Antibacterial activity against Pseudomonas aeruginosa 10-18 after 18 to 24 hrs by NCCLS method).
Type: functional
Procedure, shortened: (§1)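 Standard NCCLS (M100-S11) MIC testing against Gram-positive and Gram-negative strains. Plates were incubated at 35 °C for 18–24 h. The MIC was read as the lowest concentration giving complete inhibition of visible bacterial growth.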

SMILES | MIC [µg/mL]
COc1ccc(CN2CCN(c3cc4c(cc3F)c(=O)c(C(=O)O)cn4C3CC3)CC2)c(OC)c1OC | 64 (≈ 125 µM)

What follows are compounds tested on Klebsiella pneumoniae (assay: Antibacterial activity against extended spectrum beta-lactamases producing Klebsiella pneumoniae 10-1 after 18 to 24 hrs by NCCLS method).
Type: functional
Procedure, shortened: as §1

SMILES | MIC [µg/mL]
COc1ccc(CN2CCN(c3cc4c(cc3F)c(=O)c(C(=O)O)cn4C3CC3)CC2)c(OC)c1OC | > 128

These compounds were tested on Staphylococcus aureus (assay: Antibacterial activity against methicillin-resistant Staphylococcus aureus 10-11 after 18 to 24 hrs by NCCLS method).
Type: functional
Procedure, shortened: (§2)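 Incubated at 35 °C for 18–24 h under NCCLS (M100-S11) standards. MIC was read as the lowest concentration giving complete inhibition of visible bacterial growth.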

SMILES | MIC [µg/mL]
COc1ccc(CN2CCN(c3cc4c(cc3F)c(=O)c(C(=O)O)cn4C3CC3)CC2)c(OC)c1OC | 16 (≈ 31.3 µM)

What follows are compounds tested on Klebsiella pneumoniae (assay: Antibacterial activity against extended spectrum beta-lactamases producing Klebsiella pneumoniae 10-2 after 18 to 24 hrs by NCCLS method).
Type: functional
Procedure, shortened: as §1

SMILES | MIC [µg/mL]
COc1ccc(CN2CCN(c3cc4c(cc3F)c(=O)c(C(=O)O)cn4C3CC3)CC2)c(OC)c1OC | > 128

These compounds were tested on Streptococcus pneumoniae (assay: Antibacterial activity against Streptococcus pneumoniae 10-6 after 18 to 24 hrs by NCCLS method).
Type: functional
Procedure, shortened: as §1

SMILES | MIC [µg/mL]
COc1ccc(CN2CCN(c3cc4c(cc3F)c(=O)c(C(=O)O)cn4C3CC3)CC2)c(OC)c1OC | 64 (≈ 125 µM)

The compounds below were run on Escherichia coli (assay: Antibacterial activity against Escherichia coli 10-3 after 18 to 24 hrs by NCCLS method).
Type: functional
Procedure, shortened: as §1

SMILES | MIC [µg/mL]
COc1ccc(CN2CCN(c3cc4c(cc3F)c(=O)c(C(=O)O)cn4C3CC3)CC2)c(OC)c1OC | 64 (≈ 125 µM)

What follows are compounds tested on Escherichia coli (assay: Antibacterial activity against extended spectrum beta-lactamases producing Escherichia coli 10-3 after 18 to 24 hrs by NCCLS method).
Type: functional
Procedure, shortened: as §1

SMILES | MIC [µg/mL]
COc1ccc(CN2CCN(c3cc4c(cc3F)c(=O)c(C(=O)O)cn4C3CC3)CC2)c(OC)c1OC | > 128

What follows are compounds tested on Streptococcus pneumoniae (assay: Antibacterial activity against Streptococcus pneumoniae 10-1 after 18 to 24 hrs by NCCLS method).
Type: functional
Procedure, shortened: as §1

SMILES | MIC [µg/mL]
COc1ccc(CN2CCN(c3cc4c(cc3F)c(=O)c(C(=O)O)cn4C3CC3)CC2)c(OC)c1OC | 8 (≈ 15.6 µM)

Each compound was assayed on Enterococcus faecalis (assay: Antibacterial activity against Enterococcus faecalis 10-7 after 18 to 24 hrs by NCCLS method).
Type: functional
Procedure, shortened: as §1

SMILES | MIC [µg/mL]
COc1ccc(CN2CCN(c3cc4c(cc3F)c(=O)c(C(=O)O)cn4C3CC3)CC2)c(OC)c1OC | 64 (≈ 125 µM)

What follows are compounds tested on Enterococcus faecium (assay: Antibacterial activity against Enterococcus faecium 10-6 after 18 to 24 hrs by NCCLS method).
Type: functional
Procedure, shortened: as §1

SMILES | MIC [µg/mL]
COc1ccc(CN2CCN(c3cc4c(cc3F)c(=O)c(C(=O)O)cn4C3CC3)CC2)c(OC)c1OC | 8 (≈ 15.6 µM)

The compounds below were run on Klebsiella pneumoniae (assay: Antibacterial activity against Klebsiella pneumoniae 10-3 after 18 to 24 hrs by NCCLS method).
Type: functional
Procedure, shortened: as §1

SMILES | MIC [µg/mL]
COc1ccc(CN2CCN(c3cc4c(cc3F)c(=O)c(C(=O)O)cn4C3CC3)CC2)c(OC)c1OC | 16 (≈ 31.3 µM)

Each compound was assayed on Pseudomonas aeruginosa (assay: Antibacterial activity against Pseudomonas aeruginosa 10-15 after 18 to 24 hrs by NCCLS method).
Type: functional
Procedure, shortened: as §1

SMILES | MIC [µg/mL]
COc1ccc(CN2CCN(c3cc4c(cc3F)c(=O)c(C(=O)O)cn4C3CC3)CC2)c(OC)c1OC | 32 (≈ 62.6 µM)

What follows are compounds tested on Pseudomonas aeruginosa (assay: Antibacterial activity against Pseudomonas aeruginosa 10-9 after 18 to 24 hrs by NCCLS method).
Type: functional
Procedure, shortened: as §1

SMILES | MIC [µg/mL]
COc1ccc(CN2CCN(c3cc4c(cc3F)c(=O)c(C(=O)O)cn4C3CC3)CC2)c(OC)c1OC | 32 (≈ 62.6 µM)

What follows are compounds tested on Enterococcus faecium (assay: Antibacterial activity against Enterococcus faecium 10-9 after 18 to 24 hrs by NCCLS method).
Type: functional
Procedure, shortened: as §1

SMILES | MIC [µg/mL]
COc1ccc(CN2CCN(c3cc4c(cc3F)c(=O)c(C(=O)O)cn4C3CC3)CC2)c(OC)c1OC | 32 (≈ 62.6 µM)

What follows are compounds tested on Mycobacterium tuberculosis (assay: Antimycobacterial activity against Mycobacterium tuberculosis H37Rv ATCC 27294 by microplate alamar blue assay).
Type: functional
Procedure, shortened: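 Microplate Alamar Blue fluorescence assay on strain H37Rv ATCC 27294. MIC was the lowest concentration cutting fluorescence by ≥90% against the mean of replicate bacterium-only controls.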

SMILES | MIC [µg/mL]
COc1ccc(CN2CCN(c3cc4c(cc3F)c(=O)c(C(=O)O)cn4C3CC3)CC2)c(OC)c1OC | 16 (≈ 31.3 µM)

The compounds below were run on Staphylococcus aureus (assay: Antibacterial activity against methicillin-resistant Staphylococcus aureus 10-13 after 18 to 24 hrs by NCCLS method).
Type: functional
Procedure, shortened: as §2

SMILES | MIC [µg/mL]
COc1ccc(CN2CCN(c3cc4c(cc3F)c(=O)c(C(=O)O)cn4C3CC3)CC2)c(OC)c1OC | 64 (≈ 125 µM)

Each compound was assayed on Staphylococcus aureus (assay: Antibacterial activity against methicillin-resistant Staphylococcus aureus 10-15 after 18 to 24 hrs by NCCLS method).
Type: functional
Procedure, shortened: as §2

SMILES | MIC [µg/mL]
COc1ccc(CN2CCN(c3cc4c(cc3F)c(=O)c(C(=O)O)cn4C3CC3)CC2)c(OC)c1OC | 16 (≈ 31.3 µM)

Each compound was assayed on Staphylococcus epidermidis (assay: Antibacterial activity against methicillin-resistant Staphylococcus epidermidis 10-13 after 18 to 24 hrs by NCCLS method).
Type: functional
Procedure, shortened: as §2

SMILES | MIC [µg/mL]
COc1ccc(CN2CCN(c3cc4c(cc3F)c(=O)c(C(=O)O)cn4C3CC3)CC2)c(OC)c1OC | 64 (≈ 125 µM)

The compounds below were run on Staphylococcus epidermidis (assay: Antibacterial activity against methicillin-sensitive Staphylococcus epidermidis 10-15 after 18 to 24 hrs by NCCLS method).
Type: functional
Procedure, shortened: as §2

SMILES | MIC [µg/mL]
COc1ccc(CN2CCN(c3cc4c(cc3F)c(=O)c(C(=O)O)cn4C3CC3)CC2)c(OC)c1OC | 16 (≈ 31.3 µM)

Source: ChEMBL document CHEMBL2157880, “Synthesis, antimycobacterial and antibacterial activity of ciprofloxacin derivatives containing a N-substituted benzyl moiety” (2012)
